According to ChEMBL document CHEMBL3085712, “Protein tyrosine phosphatase 1B (PTP1B) inhibitors from Morinda citrifolia (Noni) and their insulin mimetic activity” (J Nat Prod, 2013):

How the values were obtained:
[1] = system: 3T3-L1; test: Increase in 2-NBDG uptake in mouse 3T3L1 cells after 30 mins by fluorescence spectrophotometry; format: functional, cell-based
Procedure, shortened: (§1)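 Mouse 3T3-L1 preadipocytes were differentiated with insulin, IBMX, dexamethasone, rosiglitazone and 10% FBS, then used 7 days after induction at 3 × 10^4 cells/well. Cells were starved 3 h in low-glucose serum-free DMEM, treated 30 min, then given 50 μM 2-NBDG for 1 h (90 min total). After lysis in 0.1 M K3PO4/1% Triton X-100, fluorescence was read at ex 450/em 535 nm; fold versus DMSO; triplicates, mean ± SD.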

[2] = system: 3T3-L1; test: Increase in 2-NBDG uptake in mouse 3T3L1 cells at 400 ug/ml after 30 mins by fluorescence spectrophotometry relative to DMSO-treated control; format: functional; procedure, shortened: as §1
[3] = target: T1, Tyrosine-protein phosphatase non-receptor type 1 (Homo sapiens, UniProt P18031); test: Inhibition of PTP1B (unknown origin) assessed as p-nitrophenol release from pNPP substrate after 30 mins by spectrophotometry
T1 sequence (P18031 whole entry): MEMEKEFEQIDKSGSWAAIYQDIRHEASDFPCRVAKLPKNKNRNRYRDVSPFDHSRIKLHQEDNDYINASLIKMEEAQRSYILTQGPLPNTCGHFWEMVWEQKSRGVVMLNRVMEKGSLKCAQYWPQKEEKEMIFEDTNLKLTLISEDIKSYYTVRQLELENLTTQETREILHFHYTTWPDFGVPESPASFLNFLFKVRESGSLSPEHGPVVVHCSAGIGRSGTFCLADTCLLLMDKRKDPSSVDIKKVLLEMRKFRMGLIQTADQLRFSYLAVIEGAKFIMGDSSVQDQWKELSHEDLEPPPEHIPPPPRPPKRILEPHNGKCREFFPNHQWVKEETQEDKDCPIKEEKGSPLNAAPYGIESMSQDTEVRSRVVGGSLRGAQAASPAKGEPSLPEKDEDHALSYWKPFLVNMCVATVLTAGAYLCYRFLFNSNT
Procedure, shortened: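 Commercial PTP1B (0.05–0.1 μg) was incubated with 4 mM p-NPP in 50 mM citrate pH 6.0, 1 mM DTT, 0.1 M NaCl and 1 mM EDTA at 37 °C for 30 min. IC50 came from a seven-concentration curve; triplicates, mean ± SD.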

With Oc1ccc([C@H]2OC[C@H]3[C@@H]2CO[C@H]3c2ccc(O)c(O)c2)cc1O the Activity [1] was “Dose-dependent effect”, the “fold change (FC)” value ([2]; in the assay text read “at 20 uM” for “at 400 ug/ml”) was 1.52 and the IC50 ([3]; read-out: IC50) was 21.9 µM.
Work on Oc1ccc([C@@H]2OC[C@@H]3[C@H]2CO[C@H]3c2ccc(O)c(O)c2)cc1O yielded an IC50 ([3]; read-out: IC50) of over 30 µM.
Molecule O=C(O)/C=C/c1ccc2c(c1)O[C@@H](CO)[C@@H](c1ccc(O)c(O)c1)O2 has an IC50 ([3]; read-out: IC50) of over 30 µM.
COc1cc([C@H]2Oc3ccc(/C=C/C(=O)O)cc3O[C@@H]2CO)ccc1O was tested, and the IC50 ([3]; read-out: IC50) was over 30 µM.
COc1cc([C@H]2Oc3ccc(C(=O)O)cc3O[C@@H]2CO)ccc1O showed an IC50 ([3]; read-out: IC50) of 19.6 µM.
With O=C1O[C@@H](c2ccc(O)c(O)c2)[C@@H]2CO[C@@H](c3ccc(O)c(O)c3)[C@H]12 the IC50 [3] was “Not Active”.
With COc1cc([C@H]2OC[C@H]3[C@@H]2CO[C@@H]3c2cc(OC)c(OC)c(OC)c2)cc(OC)c1OC the Activity [1] was “Dose-dependent effect”, the “fold change (FC)” value [2] was 1.45 and the IC50 ([3]; read-out: IC50) was 16.8 µM.
In the case of O=C(O)/C=C/c1ccc2c(c1)O[C@@H](CO)[C@H](c1ccc(O)c(O)c1)O2 (relative stereo), the IC50 ([3]; read-out: IC50) is reported as over 30 µM.
COc1cc([C@H]2Oc3ccc(CCCO)cc3O[C@@H]2CO)ccc1O (relative stereo) showed an IC50 ([3]; read-out: IC50) of over 30 µM.
O=C1O[C@@H](c2ccc(O)c(O)c2)[C@H](CO)/C1=C\c1ccc(O)c(O)c1 (relative stereo) was tested, and the IC50 [3] was “Not Active”.
For COc1cc([C@@H]2OC[C@H]3[C@@H]2CO[C@H]3c2ccc(O)c(OC)c2)ccc1O [(-)-PINORESINOL], the IC50 ([3]; read-out: IC50) was 18.7 µM.
For O=C/C=C/c1ccc2c(c1)O[C@@H](CO)[C@H](c1ccc(O)c(O)c1)O2 [AMERICANIN A], the IC50 [3] was “Not Active”.
For CN(CCOc1ccc(CC2SC(=O)NC2=O)cc1)c1ccccn1 (configuration not stated) [ROSIGLITAZONE], the “fold change (FC)” value [2] was 1.7.
COc1cc([C@H]2OC[C@H]3[C@@H]2CO[C@@H]3c2cc(OC)c(O)c(OC)c2)cc(OC)c1O [SYRINGARESINOL] was tested, and the Activity [1] was “Dose-dependent effect”, the “fold change (FC)” value [2] was 1.46 and the IC50 ([3]; read-out: IC50) was 15 µM.
C[C@H]1[C@H](C)CC[C@]2(C(=O)O)CC[C@]3(C)C(=CC[C@@H]4[C@@]5(C)CC[C@H](O)C(C)(C)[C@@H]5CC[C@]43C)[C@H]12 [URSOLIC ACID] was tested, and the Activity [1] was “Dose-dependent effect” and the “fold change (FC)” value [2] was 1.82.
